The list is not random: actives were taken first. Their share in the collection is about 3.7%.
Dynein cargo inh – blocks dynein driven cargo transport along microtubules. 3617.4 mouse cells, GR-EGFP nuclear translocation imaging; test concentration mostly 20 µM; stimulated with dexamethasone, 1 µM; active compounds read low. z-score, hits read low. 220,000 compounds, 0.47% hits. AID 1381;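 active = plate z-score of nuclear minus cytoplasmic receptor signal below a set negative limit, without overly bright fluorescence or cell loss, cut at about -3.5 in these data, passing the limit was not always enough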;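 note: z-score of nuclear minus cytoplasmic ring GR-EGFP intensity difference per well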
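Buffer or medium: tet-free, stripped-serum medium; Also added: dexamethasone, 1.0 µM final; Technique: high-content fluorescence imaging after fixation; Times: 48 h induction, 1 h compound, 30 min dex at 37 °C; Read-out: per-cell GR-EGFP intensity, nucleus versus surrounding cytoplasmic ring, well-averaged.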
Mdm2 MdmX PPI – inhibitors of human Mdm2/MdmX interaction | O15151+Q00987 | SaOS-2 split-luciferase Mdm2/MdmX complementation, luminescence | inhibition, % at 8 µM | 330,000 compounds, 3% hits | AID 485346;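 active = inhibition of at least 50% at 8 µM in the primary screen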
Target sequence (O15151 whole entry, looked up): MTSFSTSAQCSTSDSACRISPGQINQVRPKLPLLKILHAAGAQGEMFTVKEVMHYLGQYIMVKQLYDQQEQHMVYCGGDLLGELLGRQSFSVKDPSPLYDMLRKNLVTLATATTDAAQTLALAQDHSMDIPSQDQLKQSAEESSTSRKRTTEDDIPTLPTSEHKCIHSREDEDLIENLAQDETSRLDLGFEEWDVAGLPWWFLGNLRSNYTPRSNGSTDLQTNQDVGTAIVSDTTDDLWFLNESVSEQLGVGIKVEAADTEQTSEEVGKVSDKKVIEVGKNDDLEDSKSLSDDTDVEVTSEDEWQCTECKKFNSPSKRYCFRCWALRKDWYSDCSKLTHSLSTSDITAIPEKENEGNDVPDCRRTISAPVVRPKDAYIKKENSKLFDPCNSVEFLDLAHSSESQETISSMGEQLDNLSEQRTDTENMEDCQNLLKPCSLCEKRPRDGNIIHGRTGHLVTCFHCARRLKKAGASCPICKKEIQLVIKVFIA
Target sequence (Q00987 whole entry, looked up): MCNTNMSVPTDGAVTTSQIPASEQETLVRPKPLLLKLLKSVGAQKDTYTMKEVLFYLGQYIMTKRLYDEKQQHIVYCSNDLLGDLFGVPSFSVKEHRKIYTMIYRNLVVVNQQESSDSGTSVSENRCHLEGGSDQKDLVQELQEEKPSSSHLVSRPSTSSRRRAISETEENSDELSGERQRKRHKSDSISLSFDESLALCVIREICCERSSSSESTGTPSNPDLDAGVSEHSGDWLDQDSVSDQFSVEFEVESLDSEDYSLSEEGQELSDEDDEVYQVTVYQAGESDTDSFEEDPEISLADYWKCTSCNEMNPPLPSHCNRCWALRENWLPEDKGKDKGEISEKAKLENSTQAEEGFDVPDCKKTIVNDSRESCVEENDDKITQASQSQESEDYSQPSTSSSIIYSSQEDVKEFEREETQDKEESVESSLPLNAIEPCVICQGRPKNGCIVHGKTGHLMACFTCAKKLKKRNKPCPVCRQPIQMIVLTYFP
CHOP UPR activ – activators of apoptotic arm of unfolded protein response (CHOP); 330,000 compounds, 0.34% hits; activation, % at 10 µM; AID 449763; CHO-CHOP luciferase reporter, UPR activation, luminescence; percent of tunicamycin response over DMSO baseline;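 active = at 10 µM dose, activation of 40% or more, normalized to positive control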;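 note: 100% = tunicamycin at 10 µg/mL and 0% = DMSO alone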
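Assay system: CHO-CHOP cells, stable luciferase reporter of PERK-eIF2a-CHOP signalling / Buffer or medium: F12 plus 10% serum / Compound dosing: one dose, 10 µM in 0.5% DMSO / Times: 6 h compound treatment, 37 °C / Technique: luciferase luminescence / Read-out: % reporter activation, DMSO baseline versus tunicamycin full activation / Benchmarks: tunicamycin and DMSO controls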
MDM2 E3 inh – inhibitors of human Mdm2 E3 ubiquitin ligase; cell-based MDM2 ubiquitination luciferase reporter, 2 h; 0 = plate control, 100 = twice control, blank-subtracted; signal enhancement, % at 5 µM; 210,000 compounds, 0.11% hits;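 active = signal enhancement of 30% or more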;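 note: luminescence tracks abundance of the self-degrading MDM2-luciferase fusion protein; higher signal means inhibition of MDM2 E3 ligase activity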
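system = mammalian cells stably expressing self-ubiquitinating, self-degrading MDM2 E3–luciferase fusion | quantity = 2000 cells per well seeded | incubation = 4 h cell settling then 2 h compound exposure, 37 °C | signal = SteadyLite luminescence, 15 min reagent step | benchmarks = plate control and blank wells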
XBP1 UPR activ – activators of adaptive arm of unfolded protein response (XBP1); AID 463104; CHO-XBP1 luciferase reporter, IRE1-XBP1 UPR activation, luminescence; percent of tunicamycin response, DMSO as zero; 330,000 compounds, 0.33% hits; activation, % at 20 µM;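 active = versus positive control, 20 µM dose yields 30% or more activation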;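 note: 100% = tunicamycin at 10 µg/mL and 0% = DMSO only wells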
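Material: CHO cell line with stable XBP1 luciferase reporter; buffer or medium: F12 medium containing 10% fetal bovine serum; compound: single point, 20 µM final compound, 1% DMSO; incubation: 6 h treatment, 37 °C; measured by: glow luminescence from Steady-Glo reagent; evaluation: activation, % of tunicamycin; control set: tunicamycin high, DMSO low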
Beta2AR agonist – agonists of human beta-2 adrenergic receptor inducing internalization; P07550; Am2.2-beta2AR cells, FAP receptor internalization, flow cytometry; response, % (concentration not given with the values); 340,000 compounds, 0.43% hits;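 active = response above a set limit, near 3 SD of response in nonfluorescent compounds, cut at about 42% in these data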
Dynein confirm – dynein cargo transport inhibition, confirmation | shares compounds with Dynein cargo inh | 3617.4 GR-EGFP nuclear translocation imaging, dexamethasone-induced | calls only at 20 µM | 1,000 compounds, 69% hits;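 active = inhibition of receptor movement into the nucleus at or above a set limit in both runs, with normal cell brightness and cell count; inconclusive = limit reached in only one run, brightness and count normal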;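 note: dexamethasone at 1 µM final in well for 30 min; nuclear minus cytoplasmic GR-EGFP mean intensity difference in channel 2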
Starred values were filed as active, the others as inactive.

Cn1ncc(Cl)c1C(=O)N1CCN(C(=O)c2ccco2)CC1 was read as Dynein cargo inh -0.0967, MDM2 E3 inh -10.2 and Beta2AR agonist 4.9.
For COc1ccc(/C=N/NC(=O)CSCC(=O)Nc2ccccc2)cc1 the results were Dynein cargo inh 0.246, Mdm2 MdmX PPI -2.3, CHOP UPR activ 1.5, MDM2 E3 inh -2.2, XBP1 UPR activ -1.6 and Beta2AR agonist -4.4.
`N#Cc1cccc(C(=O)Nc2ccc(S(=O)(=O)Nc3nccs3)cc2)c1` gave Mdm2 MdmX PPI -20.3, CHOP UPR activ -2.3, XBP1 UPR activ 2.6 and Beta2AR agonist -3.2.
For O=C(NC(Cc1ccccc1)C(=O)O)/C(=C/c1ccc([N+](=O)[O-])cc1)NC(=O)c1ccco1 (stereo unspecified) the results were Mdm2 MdmX PPI 10.0, CHOP UPR activ 1.8, XBP1 UPR activ -0.5 and Beta2AR agonist -2.0.
Screening CCCC(=O)OCCNc1cc(SCc2ccco2)c2nonc2c1[N+](=O)[O-] returned Dynein cargo inh -3.91*, Mdm2 MdmX PPI 40.3, CHOP UPR activ -3.5, MDM2 E3 inh -13.1, XBP1 UPR activ -3.7, Beta2AR agonist 64.0* and Dynein confirm active.
O=C(OCCN1C(=O)c2cccc3c(N4CCOCC4)ccc(c23)C1=O)c1cccc(Cl)c1 was read as Dynein cargo inh -3.8, MDM2 E3 inh -9.9 and Dynein confirm inconclusive.
For Cc1ccc(OCCn2c(NC(=O)c3ccco3)nc3ccccc32)cc1 the results were Dynein cargo inh 0.128, Mdm2 MdmX PPI 42.3, CHOP UPR activ 0.5, MDM2 E3 inh -7.2, XBP1 UPR activ 2.8 and Beta2AR agonist -4.6.
Screening CCOC(=O)c1[nH]cnc1C(=O)N1CCC(C)CC1 returned Mdm2 MdmX PPI 19.8, CHOP UPR activ 3.6, XBP1 UPR activ -3.7 and Beta2AR agonist 4.5.
For CCC(=O)OCCNc1cc(Sc2nc3ccccc3[nH]2)c2nonc2c1[N+](=O)[O-] the results were Dynein cargo inh -4.87*, MDM2 E3 inh -22.5, Beta2AR agonist 77.9* and Dynein confirm inactive.
Screening Clc1ccc(-c2csc3ncnc(Cl)c23)cc1 returned Dynein cargo inh -3.97*, Mdm2 MdmX PPI 44.3, CHOP UPR activ -0.8, MDM2 E3 inh -13.7, XBP1 UPR activ 1.1, Beta2AR agonist 4.2 and Dynein confirm active.
Cc1cc(C(N)=O)c2ccccc2n1 was read as Dynein cargo inh -0.0395, Mdm2 MdmX PPI 13.7, CHOP UPR activ -2.2, MDM2 E3 inh -4.4, XBP1 UPR activ -0.4 and Beta2AR agonist 3.4.
For CCOC(=O)Cc1n[nH]c(=O)c2ccccc12 the results were Dynein cargo inh -0.612, Mdm2 MdmX PPI 18.1, CHOP UPR activ -1.2, XBP1 UPR activ -0.4 and Beta2AR agonist -0.1.
For O=C(Nc1ccc(F)cc1)c1nn(-c2ccccc2)c(=O)cc1Cl the results were Dynein cargo inh -5.43*, MDM2 E3 inh -20.3, Beta2AR agonist 3.0 and Dynein confirm active.
`CC(=O)OCCCNc1cc(SCc2ccco2)c2nonc2c1[N+](=O)[O-]` gave Dynein cargo inh -5.51*, Mdm2 MdmX PPI 4.0, CHOP UPR activ -0.8, MDM2 E3 inh -18.6, XBP1 UPR activ -1.8, Beta2AR agonist 37.0 and Dynein confirm active.
Screening COc1ccc(C(=O)Cn2c(C)nc([N+](=O)[O-])c2Br)cc1 returned Dynein cargo inh -5.76*, Mdm2 MdmX PPI 38.0, CHOP UPR activ 3.9, MDM2 E3 inh -76.2, XBP1 UPR activ -1.6, Beta2AR agonist 6.4 and Dynein confirm active.
For O=C(c1ccccc1)c1cc(Cl)ccc1N1C(=O)C=CC1=O the results were Dynein cargo inh -4.47*, MDM2 E3 inh 2.5, Beta2AR agonist 42.8* and Dynein confirm active.
`COc1ccc(-c2nn(Cc3ccccc3)cc2C(=O)N2CCN(c3ccccn3)CC2)cc1OC` gave Mdm2 MdmX PPI 23.2, CHOP UPR activ -0.4, XBP1 UPR activ -2.1 and Beta2AR agonist -8.9.
For Cc1c(NC(=O)C(C)OC(=O)c2cc(Cl)ccc2O)c(=O)n(-c2ccccc2)n1C (stereo unspecified) the results were Mdm2 MdmX PPI 0.9, CHOP UPR activ -1.4, XBP1 UPR activ -2.7 and Beta2AR agonist -6.0.
For Cc1cnc(NC(=O)c2nn(C)cc2[N+](=O)[O-])s1 the results were Dynein cargo inh -3.56*, Mdm2 MdmX PPI 34.8, CHOP UPR activ 2.0, MDM2 E3 inh -27.1, XBP1 UPR activ -3.3, Beta2AR agonist 1.3 and Dynein confirm active.
Screening O=C(OCCN1C(=O)c2cccc3c(N4CCOCC4)ccc(c23)C1=O)c1ccc(Cl)cc1Cl returned Dynein cargo inh -10.7, MDM2 E3 inh -7.7, Beta2AR agonist -34.6 and Dynein confirm active.
Screening COc1cc(C2c3cc4c(cc3OC(C)(N3CCCC3)C2C)OCO4)cc(OC)c1OC (stereo unspecified) returned Beta2AR agonist -4.3.
`S=C1SCN(Cc2ccccc2)CN1Cc1ccccc1` gave Mdm2 MdmX PPI 26.3, CHOP UPR activ 1.6, XBP1 UPR activ -3.6 and Beta2AR agonist -0.3.
For c1ccc(C(=C2CCCO2)c2ccccc2)cc1 the results were Beta2AR agonist 0.6.
Screening CCCNC(=O)C(Cc1ccccc1)NC(=O)c1ccc(-c2ccccc2)cc1 (stereo unspecified) returned Mdm2 MdmX PPI 31.7, CHOP UPR activ 1.8, XBP1 UPR activ 2.5 and Beta2AR agonist 6.1.
CN1C(=S)N(c2cccnc2)C(=O)/C1=C\c1ccc(C(C)(C)C)cc1 was read as Dynein cargo inh -3.74*, Mdm2 MdmX PPI 37.8, CHOP UPR activ 7.3, MDM2 E3 inh -15.7, XBP1 UPR activ 4.3, Beta2AR agonist 21.8 and Dynein confirm inconclusive.
`COc1ccc(-c2csc3ncnc(Cl)c23)cc1` gave Dynein cargo inh -4.09*, Mdm2 MdmX PPI 28.1, CHOP UPR activ -0.4, MDM2 E3 inh -20.1, XBP1 UPR activ 2.7, Beta2AR agonist 3.2 and Dynein confirm inactive.
`CCCSc1cc(NCCOC(=O)CCC)c([N+](=O)[O-])c2nonc12` gave Dynein cargo inh -4.94*, Mdm2 MdmX PPI -7.1, CHOP UPR activ 6.5, MDM2 E3 inh -5.0, XBP1 UPR activ -3.5, Beta2AR agonist 1.5 and Dynein confirm active.

Screens: PubChem, several laboratories
